What all share (format): functional
Experiment [1] has as its system Mus musculus. Description: In vivo euglycemic activity of the compound (administered by oral gavage) in C57/6J-ob/ob mice is measured by normalization of blood glucose levels at a dose of 50(mg/kg).
The subject of experiment [2] is Mus musculus. Description: In vivo euglycemic activity (administered by oral gavage) in C57/6J-ob/ob mice by normalization of blood glucose levels at a dose of 0.5 mg/kg. Put shortly: (§1)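 Mice bled from retro-orbital sinus into tubes with 2% sodium heparin for baseline glucose, then dosed by oral gavage once daily for 4 days in 0.25% (w/v) methylcellulose in water, no pH adjustment (0.1 mL per 20 g). Bled 24 h after fourth dose. Samples centrifuged 2 min at 10000g. Plasma glucose measured by hexokinase UV method. Results scaled to vehicle (0%) and ciglitazone 50 mg/kg (100%).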

Experiment [3] deals with Mus musculus. Description: In vivo euglycemic activity of the compound (administered by oral gavage) in C57/6J-ob/ob mice is measured by normalization of blood glucose levels at a dose of 0.25(mg/kg). The gist of the method: as §1
Experiment [4] deals with Mus musculus. Description: In vivo euglycemic activity of the compound (administered by oral gavage) in C57/6J-ob/ob mice is measured by normalization of blood glucose levels at a dose of 1(mg/kg). The gist of the method:
as §1

Experiment [5] relates to Mus musculus. Description: In vivo euglycemic activity of the compound (administered by oral gavage) in C57/6J-ob/ob mice is measured by normalization of blood glucose levels at a dose of 10(mg/kg). Put shortly: as §1

We go through three molecules from ChEMBL document CHEMBL1126043, “Novel thiazolidine-2,4-diones as potent euglycemic agents” (1992).

`CC1(COc2ccc(CC3SC(=O)NC3=O)cc2)CCCCC1` (stereo not given) [CIGLITAZONE] registered a Normalization in the experiment on Mus musculus [1] of 100%.

Consider `Cc1ccc(-c2nc(CCC(=O)c3ccc(CC4SC(=O)NC4=O)cc3)c(C)o2)cc1` (stereo not given), for which the Normalization in the experiment with Mus musculus [2] is reported as 47%; in the experiment on Mus musculus [3], 15%; with Mus musculus [4], 47%.

Regarding `O=C1NC(=O)C(Cc2ccc(C(=O)COc3ccccc3)cc2)S1` (stereo not given), the Normalization in the experiment on Mus musculus [5] turned out to be 7%.
